Experimental data reported in article PMC9307089 (Journal of medicinal chemistry, 2021).
Where two headings read alike, the source gives them in different places. Numbered stars: 1 amine (or outer) side, 2 acyl side, 3 side chain; on linkers, the order of the positions; unused ones are H or OH. Square brackets hold non-standard residues; d marks the D form. Peptide text beside a SMILES is read from it. X1 = N=C(N)NCCC[C@H](N[*:1])C(=O)c1nc2ccc(C(=O)[*:2])cc2s1

Columns and labels:
thrombin = thrombin (Homo sapiens, UniProt P00734); assay: Chromogenic kinetic enzyme assay, thrombin; format: biochemical
hepsin = hepsin (Homo sapiens, UniProt P05981); assay: Proteolytic processing of recombinant pro-HGF by hepsin; format: biochemical; conditions: pro-HGF 10 ng, hepsin 10 nM, one hour
How it was run: (§1)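 Recombinant pro-HGF (10 ng) was incubated 1 h with matriptase (1 nM), hepsin (10 nM) or HGFA (5 nM), with or without test compound. Products were immunoblotted with a polyclonal antibody detecting pro-HGF and the alpha and beta chains of active HGF. Active HGF was run as positive control.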

EBC-1 lung cancer cells [1] = assay: Cell viability, pro-HGF-mediated resistance to MET inhibitor JNJ-38877605; format: cell-based; conditions: JNJ-38877605 25 nM, pro-HGF 100 ng/ml, inhibitor 1 μM, 48 h
How it was run: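 EBC-1 cells pre-incubated 24 h with pro-HGF (100 ng/ml), with or without test compound (1μM), then treated with MET kinase inhibitor JNJ-38877605 (25nM). Viability read by CellTiterGlo after 48 hrs. Means±S.E.M., n=3. One-way ANOVA with Dunnett's multiple comparison test against JNJ plus pro-HGF treated cells.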

matriptase = biological target: T1, matriptase (Homo sapiens, UniProt Q9Y5Y6); assay: Proteolytic processing of recombinant pro-HGF by matriptase; format: biochemical; conditions: pro-HGF 10 ng, matriptase 1 nM, one hour
T1 sequence (Q9Y5Y6 1-855): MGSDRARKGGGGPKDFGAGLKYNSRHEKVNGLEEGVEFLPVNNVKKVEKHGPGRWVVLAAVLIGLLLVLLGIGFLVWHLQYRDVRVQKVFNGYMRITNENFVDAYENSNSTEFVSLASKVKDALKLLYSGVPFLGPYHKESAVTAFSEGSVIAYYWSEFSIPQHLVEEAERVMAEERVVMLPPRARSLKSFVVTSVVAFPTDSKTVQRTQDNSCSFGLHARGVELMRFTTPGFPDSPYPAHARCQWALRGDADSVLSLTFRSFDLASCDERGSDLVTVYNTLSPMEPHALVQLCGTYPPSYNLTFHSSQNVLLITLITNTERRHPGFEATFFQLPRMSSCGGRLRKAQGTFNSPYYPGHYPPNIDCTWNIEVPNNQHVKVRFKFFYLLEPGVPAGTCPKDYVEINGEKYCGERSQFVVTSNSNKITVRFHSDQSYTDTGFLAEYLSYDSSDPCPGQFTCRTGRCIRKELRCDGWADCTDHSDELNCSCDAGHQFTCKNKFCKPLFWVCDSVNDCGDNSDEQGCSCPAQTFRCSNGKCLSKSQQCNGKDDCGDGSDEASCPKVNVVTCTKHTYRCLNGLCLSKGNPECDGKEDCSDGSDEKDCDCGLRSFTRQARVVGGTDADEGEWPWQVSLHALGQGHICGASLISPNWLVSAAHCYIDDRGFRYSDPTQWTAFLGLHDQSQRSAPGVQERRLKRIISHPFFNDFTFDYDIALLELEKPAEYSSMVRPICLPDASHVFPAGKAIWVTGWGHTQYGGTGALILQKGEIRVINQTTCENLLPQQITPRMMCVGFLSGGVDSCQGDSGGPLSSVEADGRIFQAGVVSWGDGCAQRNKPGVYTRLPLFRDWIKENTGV
How it was run: as §1

HCC827 lung cancer cells = assay: Cell viability, pro-HGF-mediated resistance to gefitinib; format: cell-based; conditions: gefitinib 20 nM, pro-HGF 100 ng/ml, inhibitor 0.1-1 μM, 72 h
How it was run: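 HCC827 cells (EGFR exon-19 E746–A750 deletion) were exposed to gefitinib (20 nM), with or without pro-HGF (100 ng/ml), and test compound (0.1–1 μM) as indicated. Viability was read by crystal violet staining after 72 h. Data are means ± S.E.M. of n=3–5, analysed by one-way ANOVA with Dunnett's test against cells given gefitinib plus pro-HGF.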

HGFA = biological target: T2, HGFA (Homo sapiens, UniProt Q04756); assay: Proteolytic processing of recombinant pro-HGF by HGFA; format: biochemical; conditions: pro-HGF 10 ng, HGFA 5 nM, one hour
T2 sequence (Q04756 373-655): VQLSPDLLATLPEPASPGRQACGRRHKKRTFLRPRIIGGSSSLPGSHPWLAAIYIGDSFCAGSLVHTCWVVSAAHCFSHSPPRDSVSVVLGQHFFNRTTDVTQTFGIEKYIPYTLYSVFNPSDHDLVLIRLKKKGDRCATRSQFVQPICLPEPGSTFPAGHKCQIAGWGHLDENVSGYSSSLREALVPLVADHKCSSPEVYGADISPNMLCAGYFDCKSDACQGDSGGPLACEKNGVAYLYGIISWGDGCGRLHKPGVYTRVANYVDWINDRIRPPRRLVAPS
How it was run: as §1

HCC827 cells = assay: Pro-HGF-mediated wound healing; format: cell-based; conditions: HCC827, inhibitor 10 μM, 24 h
How it was run: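 HCC827 monolayers were grown to confluence, serum-starved overnight and scratched. Cells were then pre-incubated 30 min with test compound (10 μM) and stimulated with HGF or pro-HGF for 24 h. Plates were stained with crystal violet and wound closure imaged; data average n=3.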

H596 lung cancer cells = assay: Pro-HGF-mediated growth of H596 cells in vitro; format: cell-based; conditions: pro-HGF 50 ng/ml; JNJ 500 nM, nafamostat […], ZFH7116 10 μM
[2] = Mouse plasma protein binding; format: in vitro ADME
[3] = Mouse pharmacokinetics, IP dosing; conditions: for duration of compound exposure (detectable compound) in plasma: monitored for 24 h
[4] = Tolerability in mice, daily IP for 7 days; format: in vivo
[5] = In vitro stability in mouse plasma; format: in vitro ADME
[6] = biological target: T3, recombinant serine protease domain of HGFA (Homo sapiens, UniProt Q04756); assay: Fluorescent kinetic enzyme inhibition assay, HGFA; format: biochemical
T3 sequence (Q04756 408-646 limits assumed): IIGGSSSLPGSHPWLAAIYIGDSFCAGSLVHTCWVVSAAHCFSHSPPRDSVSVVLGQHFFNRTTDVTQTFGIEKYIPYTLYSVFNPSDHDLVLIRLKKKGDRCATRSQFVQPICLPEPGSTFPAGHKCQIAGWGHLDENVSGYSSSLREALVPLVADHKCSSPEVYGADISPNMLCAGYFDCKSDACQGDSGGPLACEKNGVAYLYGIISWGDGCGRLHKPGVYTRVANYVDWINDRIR

[7] = In vitro stability in human plasma; format: in vitro ADME
EBC-1 lung cancer cells [8] = conditions: previous finding; cited from earlier work
[9] = read-out: Thrombin IC50, chromogenic substrate S2238

Sequence of hepsin (P05981 whole entry): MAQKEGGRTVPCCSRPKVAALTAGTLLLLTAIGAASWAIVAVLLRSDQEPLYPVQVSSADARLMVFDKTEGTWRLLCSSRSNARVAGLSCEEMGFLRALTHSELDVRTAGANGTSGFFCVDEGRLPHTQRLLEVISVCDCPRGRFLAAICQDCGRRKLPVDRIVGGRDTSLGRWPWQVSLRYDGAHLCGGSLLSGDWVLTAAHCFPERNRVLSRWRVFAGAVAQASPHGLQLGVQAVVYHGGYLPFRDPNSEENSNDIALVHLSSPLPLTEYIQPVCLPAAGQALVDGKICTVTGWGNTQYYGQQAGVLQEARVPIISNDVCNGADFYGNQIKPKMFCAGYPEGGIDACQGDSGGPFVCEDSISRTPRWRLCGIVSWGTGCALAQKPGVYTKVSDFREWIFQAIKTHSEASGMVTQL

CC(=O)N[C@H]1CC(=O)NCCCC[C@@H](C(=O)N[C@@H](CCCNC(=N)N)C(=O)c2nc3ccccc3s2)NC(=O)[C@H](CCC(N)=O)NC1=O [Compound 26, Ac-cyclo(DQK)-R- ketobenzothiazole]
IC50 (thrombin; [9]): > 20 µM

CC(=O)N[C@H]1CC(=O)NCCCC[C@@H](C(=O)N[C@@H](CCCNC(=N)N)C(=O)c2nc3ccccc3s2)NC(=O)[C@H](C(C)C)NC1=O [Compound 24, Ac-cyclo(DVK)-R- ketobenzothiazole]
IC50 (thrombin; [9]): > 20 µM

CC(=O)N[C@@H](CO)C(=O)N[C@@H](CCCCN)C(=O)N[C@@H](CC(C)C)C(=O)N[C@@H](CCCNC(=N)N)C(=O)c1nc2ccc(C(=O)N[C@H](C(N)=O)C(C)C)cc2s1 [Compound 31] (Ac-SKL[X1]V-NH2)
inhibition of pro-HGF activation by hepsin (hepsin): potently inhibited | pro-survival activity of pro-HGF in JNJ-38877605-treated EBC-1 cells (EBC-1 lung cancer cells [1]): blocked the pro-survival activity of pro-HGF | inhibition of pro-HGF activation by matriptase (matriptase): potently inhibited | pro-survival effect of pro-HGF in gefitinib-treated HCC827 cells (HCC827 lung cancer cells): blocked the pro-survival effects of pro-HGF | inhibition of pro-HGF activation by HGFA (HGFA): potently inhibited | pro-HGF-mediated wound closure (HCC827 cells): significantly inhibited | pro-HGF-mediated growth of H596 cells (H596 lung cancer cells): blocked the growth-promoting activity of pro-HGF | Mouse PPB (% free) [2]: 16.7 % free

Cn1cc(-c2ccc3nnc(C(F)(F)c4ccc5ncccc5c4)n3n2)cn1 [JNJ-38877605]
pro-HGF-mediated growth of H596 cells (H596 lung cancer cells): inhibited the pro-HGF-mediated growth of H596 cells

CC(=O)N[C@H]1CCCCNC(=O)CC[C@@H](C(=O)N[C@@H](CCCNC(=N)N)C(=O)c2nc3ccccc3s2)NC(=O)[C@H](CC(C)C)NC1=O [Compound 16, Ac-cyclo(KLE)-R-ketobenzothiazole]
duration of compound exposure (detectable compound) in plasma ([3]; IP 20 mg/kg): ≤ 8 h | Mouse PPB (% free) [2]: 18.4 % free

CC(=O)N[C@H]1CC(=O)NCCCC[C@@H](C(=O)N[C@@H](CCCNC(=N)N)C(=O)c2nc3ccccc3s2)NC(=O)CNC1=O [Compound 22, Ac-cyclo(DGK)-R- ketobenzothiazole]
IC50 (thrombin; [9]): > 20 µM

CC(=O)N[C@H]1CC(=O)NCCCC[C@@H](C(=O)N[C@@H](CCCNC(=N)N)C(=O)c2nc3ccccc3s2)NC(=O)[C@H](Cc2ccccc2)NC1=O [Compound 29, Ac-cyclo(DFK)-R- ketobenzothiazole]
AUC in mice (in words) ([3]; IP 20 mg/kg): comparable to 18

CC(=O)N[C@H]1CC(=O)NCCCC[C@@H](C(=O)N[C@@H](CCCNC(=N)N)C(=O)c2nc3ccccc3s2)NC(=O)[C@H](CC(C)C)NC1=O [Compound 18, Ac-cyclo(DLK)-R- ketobenzothiazole]
tolerated dose [4]: up to 20 mg/kg | inhibition of pro-HGF activation by hepsin (hepsin): potently inhibited | pro-survival activity of pro-HGF in JNJ-38877605-treated EBC-1 cells (EBC-1 lung cancer cells [1]): blocked the pro-survival activity of pro-HGF | AUC in mice (in words) ([3]; IP 20 mg/kg): high | duration of compound exposure above IC50s ([3]; IP 20 mg/kg): 24 h | duration of compound exposure (detectable compound) in plasma ([3]; IP 20 mg/kg): > 24 h | inhibition of pro-HGF activation by matriptase (matriptase): potently inhibited | inhibition of pro-HGF activation by HGFA (HGFA): did not inhibit | pro-HGF-mediated wound closure (HCC827 cells): significantly inhibited | Mouse PPB (% free) [2]: 28.6 % free

CC(=O)N[C@H]1CC(=O)NCCCC[C@@H](C(=O)N[C@@H](CCCNC(=N)N)C(=O)c2nc3ccccc3s2)NC(=O)[C@H](CC(N)=O)NC1=O [Compound 25, Ac-cyclo(DNK)-R- ketobenzothiazole]
IC50 (thrombin; [9]): > 20 µM

N=C(N)Nc1ccc(C(=O)Oc2ccc3cc(C(=N)N)ccc3c2)cc1 [Nafamostat]
pro-HGF-mediated growth of H596 cells (H596 lung cancer cells): inhibited the pro-HGF-mediated growth of H596 cells

CC(=O)N[C@H]1CC(=O)NCCCC[C@@H](C(=O)N[C@@H](CCCNC(=N)N)C(=O)c2nc3ccccc3s2)NC(=O)[C@H](C)NC1=O [Compound 23, Ac-cyclo(DAK)-R- ketobenzothiazole]
IC50 (thrombin; [9]): > 20 µM

CC(=O)N[C@H]1CCCCNC(=O)CC[C@@H](C(=O)N[C@@H](CCCNC(=N)N)C(=O)c2nc3ccccc3s2)NC(=O)[C@H](CCCNC(=N)N)NC1=O [Compound 17, Ac-cyclo(KRE)-R- ketobenzothiazole]
Mouse PPB (% free) [2]: 25.9 % free

CC(=O)N[C@H]1CCC(=O)NCCCC[C@@H](C(=O)N[C@@H](CCCNC(=N)N)C(=O)c2nc3ccccc3s2)NC(=O)[C@H](CC(C)C)NC1=O [Compound 19, Ac-cyclo(ELK)-R- ketobenzothiazole]
half-life [5]: 2.62 h | IC50 [6]: > 20 µM | IC50 (thrombin): > 20 µM | duration of compound exposure (detectable compound) in plasma ([3]; IP 20 mg/kg): ≤ 8 h | half-life ([3]; mouse, plasma, ip, 20 mg/kg): < 0.5 h | half-life [7]: > 4.82 h | Mouse PPB (% free) [2]: 6.0 % free

CC(=O)N[C@H]1CC(=O)NCCCC[C@@H](C(=O)N[C@@H](CCCNC(=N)N)C(=O)c2nc3ccccc3s2)NC(=O)[C@H](Cc2ccc(O)cc2)NC1=O [Compound 30, Ac-cyclo(DYK)-R- ketobenzothiazole]
IC50 (thrombin; [9]): > 20 µM

CC(=O)N[C@H]1CCCCNC(=O)C[C@@H](C(=O)N[C@@H](CCCNC(=N)N)C(=O)c2nc3ccccc3s2)NC(=O)[C@H](CC(C)C)NC1=O [Compound 15, Ac-cyclo(KLD)-R-ketobenzothiazole]
Mouse PPB (% free) [2]: 85.3 % free

CC1CN(CC2CCN(Cc3ccccc3)CC2)C(=O)N(c2cccc(C(=N)N)c2)C1.O=C(O)C(F)(F)F (stereo not shown) [SRI31215]
HGF-mediated survival of MET-amplified cancer cells upon MET inhibition (EBC-1 lung cancer cells [8]): inhibited

CC(=O)N[C@H]1CC(=O)NCCCC[C@@H](C(=O)N[C@@H](CCCNC(=N)N)C(=O)c2nc3ccccc3s2)NC(=O)[C@H]([C@@H](C)O)NC1=O [Compound 27, Ac-cyclo(DTK)-R- ketobenzothiazole]
IC50 (thrombin; [9]): > 20 µM
